Calls of active or inactive are those of the source. No cut-off for these calls is given here.
Tests used:
[1] = biological target: T1, Tubulin (Bos taurus, UniProt Q6B856+Q862L2+Q862F3); test: Inhibition of bovine brain tubulin assessed as rate of assembly preincubated for 15 mins by turbidimetry
How it was run: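 Bovine brain tubulin at 10 µM (1.0 mg/mL) in 0.8 M monosodium glutamate pH 6.6 with 4% DMSO and varying compound was preincubated 15 min at 30 °C, then chilled. GTP was added to 0.4 mM final and the temperature jumped from 0 to 30 °C. Turbidity was followed at 350 nm, scoring either maximum rate or extent of assembly at 20 min.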

[2] = system: HeLa; test: Disruption of microtubule network in human HeLa cells assessed as induction of spherical morphology at 25 uM after 24 hrs by immunofluorescence microscopy; type: cell-based
How it was run: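 HeLa cells exposed 24 h at 25 µM, fixed in cold 4% formaldehyde for 15 min, and stained with anti-β-tubulin plus Alexa-conjugated secondary antibody, with DAPI counterstain. Cells were imaged by confocal microscopy.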

[3] = system: HeLa; test: Effect on PCM1 protein in human HeLa cells assessed as accumulation of pericentriolar material at 25 uM after 24 hrs by immunofluorescence microscopy; type: functional, cell-based
How it was run: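 After 24 h at 25 µM, HeLa cells were stained with anti-PCM1 and Alexa-conjugated secondary antibody, with phalloidin-tetramethylrhodamine B for actin and DAPI for nuclei. Cells were imaged by confocal microscopy at 60×.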

[4] = system: HeLa; test: Downregulation of cdc25c protein level in human HeLa cells at 25 uM after 24 hrs by Western blot analysis; type: functional, cell-based; details: in the assay text read “after 48 hrs” for “after 24 hrs”
How it was run: (§1)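 HeLa cells treated 24 or 48 h at 25 µM, then washed in PBS and lysed 30 min on ice. 20 µg protein per lane was resolved on 7.5–15% SDS-PAGE and blotted to PVDF. Blots were probed for cyclin B, p-cdc2 Tyr15, cdc25C and γH2A.X, with β-actin reprobe as loading control and ECL detection.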

[5] = system: HeLa; test: Induction of DNA damage in human HeLa cells assessed as increase in phosphorylated form of histone gamma-H2A.X level at 25 uM after 48 hrs by Western blot analysis; type: functional, cell-based; how it was run: as §1
[6] = system: HeLa; test: Induction of apoptosis in human HeLa cells assessed as viable cells at 25 uM after 24 hrs using Annexin-V/PI staining by flow cytometry (reference value: 86.7 %); type: functional; details: read-out: Activity
[7] = system: HeLa; test: Induction of apoptosis in human HeLa cells assessed as PARP cleavage at 25 uM after 24 to 48 hrs by Western blot analysis; type: functional, cell-based
How it was run: (§2)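 HeLa cells treated 24 or 48 h at 25 µM, then lysed. 20 µg protein per lane was run on SDS-PAGE and transferred to PVDF. Membranes were probed 2 h at room temperature for cleaved caspase-9, caspase-3, cleaved PARP, Bcl-2, Mcl-1 or Bax, with peroxidase secondary antibody and ECL. β-Actin reprobe served as loading control.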

[8] = system: HeLa; test: Induction of apoptosis in human HeLa cells assessed as reduction in Bcl-2 expression at 25 uM after 24 hrs by Western blot analysis; type: functional, cell-based; how it was run: as §2
[9] = biological target: T1, Tubulin; test: Displacement of [3H]colchicine from bovine brain tubulin assessed as rate of assembly after 10 mins by liquid scintillation counting
[10] = system: HeLa; test: Downregulation of phosphorylated form of cdc25c protein level in human HeLa cells at 25 uM after 24 hrs by Western blot analysis; type: functional, cell-based; how it was run: as §1
[11] = system: Jurkat; test: Antiproliferative activity against human Jurkat cells assessed as reduction in cell viability after 72 hrs by MTT assay; type: functional, cell-based
How it was run: (§3)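 Cells kept in RPMI-1640 (Jurkat, SEM, RS4;11) or DMEM (A549, HeLa, IGROV-1, HT-29) with 10% FBS plus penicillin/streptomycin. 8×10^3 cells per well were left 18 h at 37 °C in 5% CO2. Medium was then replaced with fresh medium holding graded compound concentrations from 10 mM DMSO stocks. Cells were incubated 72 h and viability read by MTT. IC50 is the mean ± SEM from dose–response curves of at least three independent experiments.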

[12] = Antiproliferative activity against human SEM cells assessed as reduction in cell viability after 72 hrs by MTT assay; type: functional, cell-based; how it was run: as §3
[13] = system: Jurkat; test: Cell cycle arrest in human Jurkat cells assessed as accumulation at G2/M phase at 10 to 25 uM after 24 hrs by flow cytometry; type: functional, cell-based
How it was run: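 5×10^5 HeLa or Jurkat cells exposed to graded compound concentrations for 24 h. Cells were fixed in ice-cold 70% ethanol, lysed with RNase A/0.1% Triton X-100 buffer and stained with propidium iodide. DNA content was read by flow cytometry. Phase percentages are mean ± SEM of three independent experiments.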

[14] = system: HeLa; test: Upregulation of cyclin B protein level in human HeLa cells at 25 uM after 24 hrs by Western blot analysis; type: functional, cell-based
[15] = system: HeLa; test: Downregulation of cyclin B protein level in human HeLa cells at 25 uM after 48 hrs by Western blot analysis; type: functional, cell-based; how it was run: as §1
[16] = system: HeLa; test: Upregulation of cdc25c protein level in human HeLa cells at 25 uM after 24 hrs by Western blot analysis; type: functional, cell-based
[17] = system: HeLa; test: Upregulation of aurora kinase A protein level in human HeLa cells at 25 uM after 24 hrs by Western blot analysis; type: functional, cell-based
[18] = system: HeLa; test: Induction of DNA damage in human HeLa cells assessed as increase in phosphorylated form of histone gamma-H2A.X level at 25 uM after 24 hrs by Western blot analysis; type: functional, cell-based; how it was run: as §1
[19] = system: CA46; test: Antiproliferative activity against human CA46 cells assessed as reduction in cell viability after 72 hrs by MTT assay; type: functional, cell-based; details: CA46, 72 h
[20] = system: CA46; test: Cell cycle arrest in human CA46 cells assessed as accumulation at G2/M phase at 5 times IC50 by flow cytometry; type: functional
[21] = system: CA46; test: Cell cycle arrest in human CA46 cells assessed as reduction in mitotic index by Giemsa staining method relative to control; type: functional; design: scale not given: the % may be the effect or the level left
How it was run: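 CA46 Burkitt lymphoma cells grown in RPMI 1640 with 17% FBS and 2 mM L-glutamine at 37 °C, 5% CO2, treated 16 h. Cells were swollen 10 min in half-strength PBS, fixed in 0.5% acetic acid–1.5% ethanol, then spread from 25% acetic acid/75% ethanol. Slides were Giemsa-stained. Mitotic cells were those with condensed chromosomes and no nuclear membrane, with ≥200 cells counted per condition.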

Question: For `COc1ccc2c(c1OC)C(=O)O[C@@H]2[C@H]1c2c(c(Br)c3c(c2OC)OCO3)CCN1C`, which IC50 [1] is on record?
Answer: Its IC50 is greater than 400 µM.

Question: And the Activity [2]?
Answer: Its Activity is 70%.

Question: What about the Activity [3] of the same compound?
Answer: Its Activity is “Active”.

Question: And the Activity [4]?
Answer: The Activity was “Active”.

Question: And the Activity [5]?
Answer: The Activity was “Active”.

Question: What about the viability at 25 µM [6] of the same compound?
Answer: Its viability at 25 µM is 76.8%.

Question: What about the Activity [7] of the same compound?
Answer: Its Activity is “Active”.

Question: What about the Activity [8] of the same compound?
Answer: Its Activity is “Active”.

Question: What about the IC50 [9] of the same compound?
Answer: Its IC50 is greater than 400 µM.

Question: What about the Activity [10] of the same compound?
Answer: The Activity was “Active”.

Question: And the IC50 [11]?
Answer: The IC50 was 3 µM.

Question: What about the IC50 [12] of the same compound?
Answer: Its IC50 is 1.8 µM.

Question: What does the source list for `COc1ccc2c(c1OC)C(=O)O[C@@H]2[C@H]1c2c(c(-c3ccc(C)cc3)c3c(c2OC)OCO3)CCN1C`?
Answer: IC50 [1]: 45 µM; Activity [13]: Active; Activity [14]: Active; Activity [15]: Active; Activity [16]: Active; Activity [4]: Active; Activity [17]: Active; Activity [18]: Active; viability at 25 µM [6]: 5.88%; Activity [7]: Active; Activity [8]: inactive; Activity [10]: Active; IC50 [11]: 5.1 µM; IC50 [12]: 7.4 µM

Question: With `COc1ccc2c(c1OC)C(=O)O[C@@H]2[C@H]1c2c(c(C)c3c(c2OC)OCO3)CCN1C` as the compound, how does the IC50 [1] read?
Answer: The IC50 was 220 µM.

Question: And the Activity [2]?
Answer: The Activity was 70%.

Question: What about the Activity [3] of the same compound?
Answer: Its Activity is “Active”.

Question: And the Activity [13]?
Answer: The Activity was “Active”.

Question: And the IC50 [19]?
Answer: The IC50 was 18 µM.

Question: What about the Activity [20] of the same compound?
Answer: Its Activity is greater than 80%.

Question: What about the Activity [21] of the same compound?
Answer: Its Activity is 38%.

Question: And the Activity [14]?
Answer: Its Activity is “Active”.

Question: What about the Activity [17] of the same compound?
Answer: The Activity was “Active”.

Question: And the Activity [18]?
Answer: Its Activity is “Active”.

Question: What about the viability at 25 µM [6] of the same compound?
Answer: Its viability at 25 µM is 9.8%.

Question: And the Activity [7]?
Answer: The Activity was “Active”.

Question: What about the Activity [8] of the same compound?
Answer: Its Activity is “Active”.

Question: And the Activity [10]?
Answer: Its Activity is “Active”.

Question: What about the IC50 [11] of the same compound?
Answer: Its IC50 is 5.9 µM.

Question: What about the IC50 [12] of the same compound?
Answer: Its IC50 is 4.3 µM.
